The results in this text go back to PMC7758955 (ACS Omega, 2020).

Data set [1] addresses T1, COX-2 (human recombinant) (Homo sapiens, UniProt P35354).
T1 sequence (P35354 18-604): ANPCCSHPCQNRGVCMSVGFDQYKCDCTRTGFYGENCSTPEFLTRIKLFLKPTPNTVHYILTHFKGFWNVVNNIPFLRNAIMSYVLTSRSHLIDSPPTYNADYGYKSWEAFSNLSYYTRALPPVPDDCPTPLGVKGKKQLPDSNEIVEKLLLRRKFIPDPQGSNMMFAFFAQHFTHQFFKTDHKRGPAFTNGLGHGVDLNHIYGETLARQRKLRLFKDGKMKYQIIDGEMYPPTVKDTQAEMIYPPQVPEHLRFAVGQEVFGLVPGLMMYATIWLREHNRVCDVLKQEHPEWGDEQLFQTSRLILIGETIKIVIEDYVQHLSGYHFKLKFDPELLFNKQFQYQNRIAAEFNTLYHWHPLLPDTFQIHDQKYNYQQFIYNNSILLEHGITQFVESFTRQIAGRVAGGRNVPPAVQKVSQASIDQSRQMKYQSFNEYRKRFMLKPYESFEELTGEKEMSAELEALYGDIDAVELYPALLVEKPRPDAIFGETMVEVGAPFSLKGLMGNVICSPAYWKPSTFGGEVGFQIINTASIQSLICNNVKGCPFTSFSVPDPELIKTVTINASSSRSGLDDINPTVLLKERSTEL
The data set is described as follows: COX Fluorescent Inhibitor Screening Assay Kit, COX-2. Type of data set: biochemical.

Data set [2] concerns the target T2, COX-1 (ovine) (Ovis aries, UniProt P05979).
T2 sequence (P05979 25-600): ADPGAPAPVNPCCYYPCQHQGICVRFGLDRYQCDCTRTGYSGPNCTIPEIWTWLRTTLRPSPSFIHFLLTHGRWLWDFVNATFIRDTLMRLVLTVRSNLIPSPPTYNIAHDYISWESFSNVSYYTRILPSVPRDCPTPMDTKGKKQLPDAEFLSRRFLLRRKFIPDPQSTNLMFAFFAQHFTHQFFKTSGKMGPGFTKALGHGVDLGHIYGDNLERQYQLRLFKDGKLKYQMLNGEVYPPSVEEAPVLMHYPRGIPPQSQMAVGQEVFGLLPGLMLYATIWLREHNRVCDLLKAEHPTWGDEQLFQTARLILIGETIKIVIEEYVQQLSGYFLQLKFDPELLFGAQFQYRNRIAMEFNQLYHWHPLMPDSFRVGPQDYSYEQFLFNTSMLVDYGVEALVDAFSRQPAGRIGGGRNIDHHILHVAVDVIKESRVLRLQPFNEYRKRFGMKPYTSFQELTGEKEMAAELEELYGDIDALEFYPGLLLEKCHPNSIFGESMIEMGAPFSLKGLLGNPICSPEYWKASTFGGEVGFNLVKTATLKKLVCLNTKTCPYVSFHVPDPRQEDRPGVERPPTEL
The data set is described as follows: COX Fluorescent Inhibitor Screening Assay Kit, COX-1. In kind it is biochemical.

Data set [3] has as its system cryopreserved human hepatocytes. The data set is described as follows: Hepatocyte toxicity by WST-8 assay. Type of data set: cell-based. The following applies: 200 μM, 2 h with shaking, relative to control (0.25 v/v% DMSO). Summed up: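 Thawed cryopreserved human hepatocytes were kept at 37 °C in humidified 5% CO2 and seeded at 5.0 × 10^4 cells/well. Test compound was added in DMSO (final 0.25% v/v; DMSO-only control), then shaken 2 h. CCK-8 (WST-8) reagent was added for another 4 h. Absorbance was read at 450 nm (reference 600 nm), and viability was expressed relative to control.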

By IC50 is commonly meant the concentration needed to halve the response being measured.

Where only a bound is given, the exact number is not on record here.

In the case of `O=C(O)Cc1ccccc1Nc1c(Cl)cc(F)cc1Cl` [1b], the half-inhibitory concentration (IC50) in data set [1] came to 27 µM; in data set [2], 0.67 µM.

On to `O=C(O)Cc1cc(F)ccc1Nc1c(Cl)cc(F)cc1Cl` [1d], for which the IC50 is 26 µM in data set [1] and 0.73 µM in data set [2].

Take `O=C(O)C(F)(F)c1ccccc1Nc1c(Cl)cc(F)cc1Cl` [2b]: the IC50 in data set [1] and in data set [2] was above 100 µM throughout.

For `O=C(O)C(F)(F)c1cc(F)ccc1Nc1c(Cl)cccc1Cl` [2c], the IC50 is 21 µM in data set [1] and above 100 µM in data set [2]. In addition, the “COX-2 IC50 relative to that of DCF” value in data set [1] (ratio to DCF IC50) is “three times higher”. In addition, the “cytotoxicity in cryopreserved human hepatocytes (cell viability, WST-8)” value in data set [3] is “much weaker than that of DCF”.

Consider `O=C(O)C(F)(F)c1cc(F)ccc1Nc1c(Cl)cc(F)cc1Cl` [2d], for which the IC50 in data set [1] and in data set [2] was above 100 µM each time.

As to `Fc1cc(Cl)c(Nc2ccc(F)cc2Cc2nnn[nH]2)c(Cl)c1` [3d], the half-inhibitory concentration (IC50) in data set [1] and in data set [2] was above 100 µM throughout.

As to `O=S(=O)(O)Cc1ccccc1Nc1c(Cl)cccc1Cl` [4a], the IC50 in data set [1] and in data set [2] was above 100 µM each time. Further, the “COX-2 inhibition (in words)” value in data set [1] (up to a concentration of 100 μM) is “did not inhibit COX-2”.
